Experiment [1] concerns the target T1, Angiotensin-converting enzyme (Rattus norvegicus, UniProt P47820).
T1 sequence (P47820 whole entry): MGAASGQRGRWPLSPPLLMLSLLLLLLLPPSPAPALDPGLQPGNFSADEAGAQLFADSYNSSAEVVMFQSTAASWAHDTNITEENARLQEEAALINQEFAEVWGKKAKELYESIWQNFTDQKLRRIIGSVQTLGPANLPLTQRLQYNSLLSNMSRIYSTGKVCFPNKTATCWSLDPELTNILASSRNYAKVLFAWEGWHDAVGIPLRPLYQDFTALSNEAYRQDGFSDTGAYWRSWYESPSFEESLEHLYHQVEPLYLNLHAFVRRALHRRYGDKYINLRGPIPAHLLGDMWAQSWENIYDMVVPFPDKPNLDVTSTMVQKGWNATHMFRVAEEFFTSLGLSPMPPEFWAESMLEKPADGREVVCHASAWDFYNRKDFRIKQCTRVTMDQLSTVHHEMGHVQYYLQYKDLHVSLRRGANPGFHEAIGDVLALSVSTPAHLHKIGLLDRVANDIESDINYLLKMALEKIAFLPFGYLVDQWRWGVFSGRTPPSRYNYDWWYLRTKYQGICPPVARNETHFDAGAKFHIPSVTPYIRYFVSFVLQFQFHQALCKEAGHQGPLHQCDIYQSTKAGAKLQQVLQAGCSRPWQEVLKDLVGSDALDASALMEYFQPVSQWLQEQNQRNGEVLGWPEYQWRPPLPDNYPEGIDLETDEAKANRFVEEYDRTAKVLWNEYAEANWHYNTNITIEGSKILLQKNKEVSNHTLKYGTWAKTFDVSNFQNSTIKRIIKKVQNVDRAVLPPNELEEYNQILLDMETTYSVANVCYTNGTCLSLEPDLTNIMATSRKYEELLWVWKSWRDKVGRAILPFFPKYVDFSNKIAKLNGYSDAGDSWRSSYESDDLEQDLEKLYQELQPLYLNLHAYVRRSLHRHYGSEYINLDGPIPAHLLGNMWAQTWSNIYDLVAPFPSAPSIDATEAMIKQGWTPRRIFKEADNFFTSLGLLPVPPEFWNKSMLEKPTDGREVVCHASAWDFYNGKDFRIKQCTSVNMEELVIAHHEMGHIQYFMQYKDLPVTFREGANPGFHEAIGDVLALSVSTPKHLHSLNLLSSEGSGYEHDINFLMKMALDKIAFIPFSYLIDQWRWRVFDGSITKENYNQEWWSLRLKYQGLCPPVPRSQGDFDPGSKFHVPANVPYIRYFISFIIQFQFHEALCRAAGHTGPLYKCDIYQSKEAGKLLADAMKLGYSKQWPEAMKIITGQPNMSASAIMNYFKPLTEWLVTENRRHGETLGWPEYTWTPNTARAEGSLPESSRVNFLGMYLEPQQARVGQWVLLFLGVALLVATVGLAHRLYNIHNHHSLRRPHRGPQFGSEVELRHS
The experiment can be described thus: Inhibition of Angiotensin I converting enzyme in rat.

For experiment [2], the system named is Rattus norvegicus. The experiment in a line: Percent inhibition of angiotensin I (AI) pressor response after intravenous administration (dose of 0.05 mg/kg)to conscious normotensive rats. The experiment is classed as functional. The gist of the method: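 Angiotensin I pressor response measured in conscious normotensive rats, 15 min after intravenous dosing of test compound; value is percent inhibition of the pressor response.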

Experiment [3] has as its system Rattus norvegicus. The experiment can be described thus: Percent inhibition of angiotensin I (AI) pressor response after oral administration (dose of 1.0 mg/kg) to conscious normotensive rats. Type of experiment: functional. The gist of the method: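 Angiotensin I pressor response measured in conscious normotensive rats, 1 h after oral dosing of test compound; value is percent inhibition of the pressor response.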

For experiment [4], the system named is Rattus norvegicus. The experiment can be described thus: The maximal change in blood pressure recorded during the 4-day test period in spontaneously hypertensive rats (SHR) after oral administration. Type of experiment: functional.

In the case of `CCOC(=O)C(CCc1ccccc1)NC1CSc2ccccc2N(CC(=O)O)C1=O` (stereo in doubt; 14a), it took 0.86 µM to reach half-maximal inhibition in experiment [1] (IC50).

Compound `CCOC(=O)C(CCc1ccccc1)NC1CSc2ccccc2N(CC(=O)O)C1=O.Cl` (stereo in doubt; 14c) displayed an IC50 in experiment [1] of 2.2 µM. This compound showed an inhibition in vivo at 0.05 mg/kg in experiment [2] of 75%. In experiment [3], the inhibition in vivo at 1 mg/kg came out at 39%. Further, the “Max delta BP” value in experiment [4] is recorded as -35 mmHg.

In experiment [1], `O=C(O)CN1C(=O)[C@@H](NC(CCc2ccccc2)C(=O)O)CCc2ccccc21` (stereo partly specified) came in with an IC50 of 0.0017 µM.

In turn, `O=C(O)CN1C(=O)[C@@H](NC(CCc2ccccc2)C(=O)O)CSc2ccccc21` (stereo partly specified) displayed a half-inhibitory concentration (IC50) in experiment [1] of 0.0098 µM.

For `O=C(O)CN1C(=O)[C@@H](NC(CCc2ccccc2)C(=O)O)C[S+]([O-])c2ccccc21` (stereo partly specified), 0.0059 µM corresponded to half-maximal inhibition in experiment [1] (IC50).

The compound `CCOC(=O)C(CCc1ccccc1)N[C@H]1CSc2ccccc2N(CC(=O)O)C1=O` (stereo partly specified) displayed an IC50 in experiment [1] of 8 µM.

In the case of `O=C(O)CN1C(=O)[C@@H](N[C@H](CCc2ccccc2)C(=O)O)CSc2ccccc21`, half-maximal inhibition in experiment [1] (IC50) required 0.24 µM.

For `CCOC(=O)CN1C(=O)[C@@H](NC(CCc2ccccc2)C(=O)OCC)CCc2ccccc21` (stereo partly specified), in experiment [1], the midpoint of inhibition, the IC50, lay at 0.43 µM. The same compound displayed an inhibition in vivo at 0.05 mg/kg in experiment [2] of 77%. Further, at 1 mg/kg the inhibition in vivo in experiment [3] was 88%. Also, the “Max delta BP” value in experiment [4] was -76 mmHg.

`O=C(O)CN1C(=O)[C@@H](N[C@@H](CCc2ccccc2)C(=O)O)CSc2ccccc21`: the half-inhibitory concentration (IC50) in experiment [1] turned out to be 0.0029 µM.

For `O=C(O)CN1C(=O)[C@@H](NC(CCc2ccccc2)C(=O)O)CS(=O)(=O)c2ccccc21` (stereo partly specified), the IC50 in experiment [1] was 2.9 µM.

The values are drawn from ChEMBL document CHEMBL1123100, “Angiotensin converting enzyme inhibitors: 1,5-benzothiazepine derivatives” (J Med Chem, 1985).
